Converted amounts (≈) assume the structure as drawn. The source made the active and inactive calls. The calls are words filed in the database; no cut-off is given here.
What was measured:
[1] = AUC (0.5 to 16 hrs) in plasma of B6C3F1 mouse at 2 mg/kg, iv; assay type: ADME, organism-based; set-up: time upper 16 hr, time lower 0.5 hr, dose 2 mg/kg, route intravenous
How it was run: (§1)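 Female B6C3F1 mice, two months old, given 2 mg/kg i.v., three mice per time point at 0.5, 1, 2, 4, 8 and 16 h. Brain hemispheres were homogenized in 10 mM ammonium acetate pH 5.7, and plasma was taken from EDTA blood. Both were extracted with acetonitrile and measured by LC-MS/MS (MRM) against spiked standard curves at 4–4000 ng/mL.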

[2] = Inhibition of K18PL tau protein aggregation by orthogonal sedimentation based SDS-PAGE relative to control; conditions: concentration not given here
[3] = Inhibition of heparin-induced K18PL tau protein aggregation assessed as thioflavin T binding by fluorescence assay relative to control; conditions: concentration not given here
[4] = Oral bioavailability in B6C3F1 mouse at 5 mg/kg; assay type: ADME, organism-based; conditions: in vivo
How it was run: (§2)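 Mice were dosed by oral gavage at 5 mg/kg. […] Bioavailability was obtained by comparing plasma AUC after oral dosing with AUC after 2 mg/kg i.v.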

[5] = Aqueous solubility in sodium acetate buffer at pH 7.0 by turbidimetric measurements; assay type: physicochemical
How it was run: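 Compounds were serially diluted 2.5-fold in DMSO, then diluted 100-fold into 100 mM NaOAc pH 7.0 (final 200 µM down to 0.03 µM, 1% DMSO). Plates were agitated for 2.5 h and absorbance was read at 550–700 nm with the DMSO blank subtracted. The solubility limit was taken as the concentration before the one where mean absorbance exceeded 0.03 AU.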

Plasma [6] = assay: Elimination half life in plasma of B6C3F1 mouse at 2 mg/kg, iv; assay type: ADME, organism-based; set-up: dose 2 mg/kg, route intravenous; conditions: in vivo
How it was run: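 Female B6C3F1 mice received 2 mg/kg i.v., three per time point. Plasma levels were measured by LC-MS/MS with 1/x-weighted calibration, averaging triplicate injections. Half-life was derived from the elimination rate constant, taken as the slope of ln plasma concentration against time over the 4, 8 and 16 h points.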

HEK293 = assay: Cytotoxicity against HEK293 cells up to 100 uM after 72 hrs by alamar blue assay; assay type: cell-based; conditions: human, hek293, 72 h
How it was run: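 HEK-293 cells were plated at 20,000 per well in DMEM with 10% FCS. After 24 h, half-log compound dilutions starting at 200 µM were added. Cells were cultured for 72 h, and viability was read by Alamar blue fluorescence. CC50 values were fitted from the curves.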

Brain = assay: Drug level in brain of B6C3F1 mouse at 5 mg/kg, ip by LC-MS/MS analysis; assay type: ADME, organism-based; set-up: dose 5 mg/kg, route intraperitoneal; conditions: in vivo
How it was run: (§3)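 Three female B6C3F1 mice per compound were given 5 mg/kg i.p. Brain and plasma were sampled at a single 1 h time point. Brain was homogenized 1:2 w/v in 10 mM ammonium acetate pH 5.7, and plasma was collected in EDTA. Samples were extracted with acetonitrile and quantified by LC-MS/MS MRM against spiked calibration curves. B/P was taken as the brain/plasma ratio.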

[7] = AUC (0.5 to 16 hrs) in plasma of B6C3F1 mouse at 5 mg/kg, po; assay type: ADME, organism-based; set-up: time 0.5-16 hr, dose 5 mg/kg, route oral; how it was run: as §2
[8] = Ratio of drug level from brain to plasma of B6C3F1 mouse at 2 mg/kg, iv; assay type: ADME, organism-based; set-up: dose 2 mg/kg, route intravenous; conditions: read-out: BPR; how it was run: as §1
Plasma [9] = assay: Drug level in plasma of B6C3F1 mouse at 5 mg/kg, ip by LC-MS/MS analysis; assay type: ADME, organism-based; set-up: dose 5 mg/kg, route intraperitoneal; conditions: in vivo; how it was run: as §3
[10] = Inhibition of tau40 protein aggregation by orthogonal sedimentation based SDS-PAGE relative to control; set-up: concentration or dose not given beside the values; conditions: concentration not given here
Homo sapiens = species on record: Homo sapiens; assay: Inhibition of human full length tau40 protein-mediated bovine brain tubulin assembly at 62.5 uM by MT assembly assay
How it was run: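 Wild-type full-length human tau40 (2N4R, 25 µM) was preincubated with compound at 62.5 µM in RAB pH 6.9 for 120 min at room temperature. Bovine brain tubulin and GTP were then added, giving final concentrations of 30 µM tubulin, 20 µM tau, 50 µM compound and 2 mM GTP. Absorbance at 340 nm was read every minute for 45 min at 37 °C.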

[11] = AUC (0.5 to 16 hrs) in brain of B6C3F1 mouse at 2 mg/kg, iv; assay type: ADME, organism-based; set-up: time upper 16 hr, time lower 0.5 hr, dose 2 mg/kg, route intravenous; how it was run: as §1
[12] = Ratio of drug level from brain to plasma of B6C3F1 mouse at 5 mg/kg, ip by LC-MS/MS analysis; assay type: ADME, organism-based; set-up: dose 5 mg/kg, route intraperitoneal; how it was run: as §3

Row | AUC(0-t) [1] | inhibition [2] | inhibition [3] | bioavailability [4] | solubility kinetic [5] | beta t1/2 (Plasma [6]) | Drug uptake (Brain) | AUC(0-t) [7] | Kp [8] | Drug uptake (Plasma [9]) | inhibition [10] | inhibition (Homo sapiens) | AUC(0-t) [11] | BPR [12] | Structure (SMILES) | Activity (HEK293)
1 | 0.297 µg·h/mL | 69% | 83% | 70% | 32 µM (≈ 11.5 µg/mL) | >= 2.5 hr | 1299 ng/g | 0.526 µg·h/mL | 1.58 | 823 ng/mL | 58% | inactive | 0.469 µg·h/mL |  | Nc1scc2c(C(=O)NC3CC3)nn(-c3ccc(Cl)cc3)c(=O)c12 | Non-toxic
2 |  | 65% | 83% |  | 32 µM (≈ 11.6 µg/mL) |  | 1100 ng/g |  |  | 499 ng/mL | 45% | inactive |  |  | CC(C)NC(=O)c1nn(-c2ccc(Cl)cc2)c(=O)c2c(N)scc12 | Non-toxic
3 |  | 58% | 85% |  | 13 µM (≈ 5.29 µg/mL) |  | 641 ng/g |  |  | 316 ng/mL | 55% | inactive |  |  | CC(C)NC(=O)c1nn(-c2ccc(Br)cc2)c(=O)c2c(N)scc12 | Non-toxic
4 |  | 68% | 78% |  | 13 µM (≈ 4.35 µg/mL) |  | 34 ng/g |  |  | 70 ng/mL | 61% | inactive |  |  | CNC(=O)c1nn(-c2ccc(Cl)cc2)c(=O)c2c(N)scc12 | Non-toxic
5 |  | 79% | 84% |  | > 200 µM |  | 121 ng/g |  |  | 5230 ng/mL | 62% | inactive |  |  | Nc1scc2c(C(=O)O)nn(-c3ccc(Cl)cc3)c(=O)c12 | Non-toxic
6 |  | 44% | 79% |  | 32 µM (≈ 11.6 µg/mL) |  | 436 ng/g |  |  | 84 ng/mL | 61% | inactive |  | 5.2 | CC(C)OC(=O)c1nn(-c2ccc(Cl)cc2)c(=O)c2c(N)scc12 | Non-toxic
7 |  | 62% | 75% |  | 80 µM (≈ 29 µg/mL) |  | 122 ng/g |  |  | 138 ng/mL | 58% | inactive |  |  | CCN(C)C(=O)c1nn(-c2ccc(Cl)cc2)c(=O)c2c(N)scc12 | Non-toxic
8 |  | 69% | 75% |  | 32 µM (≈ 11.2 µg/mL) |  | 14 ng/g |  |  | 30 ng/mL | 69% | inactive |  |  | CN(C)C(=O)c1nn(-c2ccc(Cl)cc2)c(=O)c2c(N)scc12 | Non-toxic
9 |  | 94% | 84% |  | 32 µM (≈ 11.2 µg/mL) |  | 886 ng/g |  |  | 500 ng/mL | 87% | inactive |  |  | CCNC(=O)c1nn(-c2ccc(Cl)cc2)c(=O)c2c(N)scc12 | Non-toxic
10 |  | 70% | 71% |  | 13 µM (≈ 4.55 µg/mL) |  | 67 ng/g |  |  | 20 ng/mL | 48% | inactive |  |  | CCOC(=O)c1nn(-c2ccc(Cl)cc2)c(=O)c2c(N)scc12 | Non-toxic
